Assay results reported in ChEMBL document CHEMBL1152331, “seco-Abietane diterpenoids, a phenylethanoid derivative, and antitubercular constituents from Callicarpa pilosissima” (2009).
≈ marks a conversion by molar mass, not a printed value.

system: Mycobacterium tuberculosis; assay: Antitubercular activity against Mycobacterium tuberculosis H37Rv after 2 weeks; assay type: functional; conditions: 336 h
Procedure, shortened: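 Agar proportion method on Middlebrook 7H10 with OADC; compound mixed into agar at 50-56 °C by serial dilution, final 100 to 0.8 µg/mL, poured into quadrant plates. Inoculum in 7H9 broth adjusted to McFarland no. 1, then diluted 10-2; 33 µL per quadrant. Incubated 35 °C, 10% CO2, 2 weeks; MIC read. Ethambutol as positive control.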

Q: With CC(C)c1ccc2c(c1)C(=O)C[C@H]1C(C)(C)CCC[C@]21C as the compound, how does the MIC read?
A: > 300 µM

Q: Which MIC does the source give for COc1cc([C@H]2OC[C@@H]3C(=O)OC[C@@H]32)cc(OC)c1O here?
A: 257 µM (≈ 72.1 µg/mL)

Q: With C=C(C)[C@@H]1CCC2=C(CCC(C(C)C)=C2)[C@@]1(C)CCC(=O)OC as the compound, how does the MIC read?
A: 38 µM (≈ 12 µg/mL)

Q: For C=C(C)[C@@H]1CCc2cc(C(C)C)ccc2[C@@]1(C)CCC(=O)OC, which MIC is on record?
A: 153 µM (≈ 48.1 µg/mL)

Q: For CCCCCCCCCCCCCC(=O)OCCc1ccc(O)cc1, which MIC is on record?
A: > 300 µM

Q: CC(C)c1ccc2c(c1)CC[C@H]1C(C)(C)C(=O)CC[C@]21C was tested. Which MIC did it give?
A: 148 µM (≈ 42.1 µg/mL)

Q: C=C(C)[C@@H]1CC=C2C=C(C(C)C)CC[C@]2(O)[C@@]1(C)CCC(=O)O [9R-HYDROXYCALLICARPIC ACID A] was tested. Which MIC did it give?
A: 113 µM (≈ 36 µg/mL)

Q: For COc1ccc(-c2cc(=O)c3c(O)cc(O)cc3o2)cc1 [ACACETIN], which MIC is on record?
A: 282 µM (≈ 80.1 µg/mL)

Q: How did the MIC turn out when COc1ccc(-c2oc3cc(OC)c(OC)c(O)c3c(=O)c2OC)cc1OC [ARTEMETIN] was run?
A: 186 µM (≈ 72.1 µg/mL)

Q: For CC[C@H](CC[C@@H](C)[C@H]1CC[C@H]2[C@@H]3CC=C4CC(=O)CC[C@]4(C)[C@H]3CC[C@]12C)C(C)C [BETA-SITOSTENONE], which MIC is on record?
A: > 300 µM

Q: With C=C(C)[C@@H]1CC=C2C=C(C(C)C)CC[C@@H]2[C@@]1(C)CCC(=O)O [CALLICARPIC ACID A] as the compound, how does the MIC read?
A: 238 µM (≈ 72.1 µg/mL)

Q: For C=C(C)[C@@H]1CCC2=C(C(=O)C=C(C(C)C)C2=O)[C@@]1(C)CCC(=O)O [CALLICARPIC ACID B], which MIC is on record?
A: 63.6 µM (≈ 21 µg/mL)

Q: With COc1ccc(-c2oc3cc(OC)c(OC)c(O)c3c(=O)c2OC)cc1O [CASTICIN] as the compound, how does the MIC read?
A: 214 µM (≈ 80.1 µg/mL)

Q: Which MIC does the source give for CC[C@@H](CO)NCCN[C@@H](CC)CO [ETHAMBUTOL] here?
A: 30.6 µM (≈ 6.25 µg/mL)

Q: Which MIC does the source give for COc1ccc(-c2oc3cc(OC)c(OC)c(OC)c3c(=O)c2OC)cc1OC [HEXAMETHOXYFLAVONE] here?
A: 179 µM (≈ 72.1 µg/mL)

Q: COc1cc2oc(-c3ccc(O)cc3)c(OC)c(=O)c2c(O)c1OC [PENDULETIN] was tested. Which MIC did it give?
A: 157 µM (≈ 54.1 µg/mL)

Q: Which MIC does the source give for CC(C)=CCC/C(C)=C/CC/C(C)=C/CC/C=C(\C)CC/C=C(\C)CCC=C(C)C [SQUALENE] here?
A: 122 µM (≈ 50.1 µg/mL)

Q: How did the MIC turn out when CCCCCCCCCCCCCCCCCC(=O)O [STEARIC ACID] was run?
A: > 300 µM
